SENP8 block-1 – SENP8 protease inhibitors, primary screen, biochemical, luminescence | Sentrin-specific protease 8 (Homo sapiens), Q96LD8 | purified SENP8, Z-RLRGG-aminoluciferin cleavage | inhibition, % at 10 µM | hit rate 1.2% among 330,000 | AID 2540, 2010; in the data active = inhibition above about 50%
Platelet DG rel – inhibitors of platelet dense granule secretion, primary screen, cell-based, MLPCN, human platelets; human platelet-rich plasma, SFLLRN dense granule ATP release, luminescence; inhibition, %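 (compounds screened at 7.5 µM in platelet-rich plasma)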; hit rate 0.22% among 300,000; AID 1663, 2009;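 active = mean replicate score, as percent of positive control, at or above 50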
SENP8 block-2 – human SENP8 protease inhibitors, primary screen, biochemical, fluorescence, Nedd8 protein substrate, uHTS; inhibition, % at 20 µM; Sentrin-specific protease 8 (Homo sapiens), Q96LD8; recombinant SENP8; hit rate 0.64% among 360,000; in the data active = inhibition mostly above about 40%, no sharp cut-off; inactive = mostly below about 27%
SENP1 inh – human SENP1 catalytic domain inhibitors, primary screen, biochemical, FRET, uHTS; Sentrin-specific protease 1 (Homo sapiens), Q9P0U3; recombinant SENP1 catalytic domain, CyPet-SUMO1-YPet FRET cleavage; inhibition, % at 10 µM; hit rate 0.21% among 360,000;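 active = inhibition at least 30% at 10 µM, raw YFP signal under a set limit, fluorescence ratio 0.5 to 1.5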
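Test system: human SENP1 catalytic domain; medium: Tris pH 8 buffer plus EDTA, NaCl, BME, BSA, NP40, catalase; incubation: 50 min reaction at room temperature; technique: FRET, CFP and YFP emission; controls: no-enzyme low control and enzyme-plus-DMSO high control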
SENP7 inh – SENP7 protease inhibitors, primary screen, biochemical, luminescence, uHTS; Sentrin-specific protease 7 (Homo sapiens), Q9BQF6; AID 434973, 2010; hit rate 1.5% among 330,000; inhibition, % at 5 µM; recombinant SENP7, Z-RLRGG-aminoluciferin luminescence, 40 min;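 active = inhibition above about 50% at the single test dose, limit read from the data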
SENP6 inh – SENP6 protease inhibitors, primary screen, biochemical, luminescence, uHTS; Sentrin-specific protease 6 (Homo sapiens), Q9GZR1; Recombinant SENP6 catalytic domain, aminoluciferin luminescence; inhibition, % at 10 µM; hit rate 1.8% among 330,000; AID 2599, 2010;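 active = inhibition above about 50% at the single tested dose, limit read from the data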
Target sequence (Q9GZR1 628-1112 limits assumed): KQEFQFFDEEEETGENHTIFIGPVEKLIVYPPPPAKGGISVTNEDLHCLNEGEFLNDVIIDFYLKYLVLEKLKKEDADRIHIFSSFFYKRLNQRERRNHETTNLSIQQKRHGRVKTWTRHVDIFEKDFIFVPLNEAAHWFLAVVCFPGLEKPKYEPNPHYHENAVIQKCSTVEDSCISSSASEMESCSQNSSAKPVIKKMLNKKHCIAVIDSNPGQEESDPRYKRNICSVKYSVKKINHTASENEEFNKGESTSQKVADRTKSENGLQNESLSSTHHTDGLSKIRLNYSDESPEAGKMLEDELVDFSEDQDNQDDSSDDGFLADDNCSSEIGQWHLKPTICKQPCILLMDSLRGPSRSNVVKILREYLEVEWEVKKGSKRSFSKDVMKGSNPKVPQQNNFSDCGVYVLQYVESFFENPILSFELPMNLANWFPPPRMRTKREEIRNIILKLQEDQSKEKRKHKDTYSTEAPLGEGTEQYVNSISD
SENP8 inh conf – human SENP8 protease inhibitors, confirmation, biochemical, Nedd8 protein substrate, single concentration; shares compounds with SENP8 block-2; purified SENP8, Nedd8-AMC/pro-Nedd8 cleavage fluorescence, 30 min; inhibition, % at 25 µM; hit rate 15% among 1,400; AID 624319, 2012; in the data active = inhibition mostly above about 39%, no sharp cut-off; inactive = mostly below about 34%
Numbers stand for hits; i = inactive; nt = no result shown. Only some compounds are listed: those with a hit (about 2.6% of all), similar ones and a draw of the others.

SMILES	SENP8 block-1	Platelet DG rel	SENP8 block-2	SENP1 inh	SENP7 inh	SENP6 inh	SENP8 inh conf
O=[N+]([O-])c1ccc(CNc2ccc(Cl)cc2)s1	i	i	41.8	i	i	i	i
O=[N+]([O-])c1ccc(CNc2ccc(F)cc2)s1	i	i	i	i	i	i	nt
CN(C(=O)c1nc(-c2ccccc2)n(-c2ccccc2)n1)C1CCS(=O)(=O)C1 (stereo not given)	i	i	i	i	i	i	nt
O=C(N/N=C/c1ccc([N+](=O)[O-])o1)c1cc2ccccc2o1	i	i	i	i	i	i	nt
Cc1cc(C)cc(N(CC(=O)NCC2CCCO2)C(=O)CCC(=O)Nc2nccs2)c1 (stereo not given)	i	i	i	i	i	i	nt
COc1cc2c(cc1OC)CN(C(=O)CNS(=O)(=O)c1ccc(C)c(C)c1)CC2	i	i	i	i	i	i	nt
CC1=[N+](C)N(c2ccccc2)C(=O)C1N=C/C=C/c1ccccc1 (stereo not given)	i	i	42	i	i	i	i
CC(=O)Nc1ccc(NC(=O)Nc2ccccc2C)cc1	i	i	i	i	i	i	nt
Cc1ccc(NC(=O)C(=O)c2c(-c3ccccc3)cc3ccccn23)cc1S(=O)(=O)N1CCOCC1	i	i	52	i	i	i	i
CCCc1ccc(NC(=O)C2CCCN(c3cnccn3)C2)cc1 (stereo not given)	i	i	i	i	i	i	nt
CCN(C(=O)c1cn(C)c(=O)c2cc(OC)c(OC)cc12)c1cc(OC)ccc1OC	i	i	43	i	i	i	i
CC(=O)c1cccc(NC(=O)COC(=O)c2ccc3c(c2)OCCO3)c1	i	i	41.5	i	i	i	i
CC1CC(=O)Nc2cc([N+](=O)[O-])ccc2N1 (stereo not given)	i	i	44	i	i	i	i
O=c1oc(-c2cccc([N+](=O)[O-])c2)nc2ccccc12	i	i	i	i	i	i	nt
C=CCn1c(SCC(=O)c2c(N)n(CCC)c(=O)n(C)c2=O)nnc1-c1ccncc1	i	i	i	i	i	i	nt
Nc1ncnc2c1ncn2[C@@H]1O[C@H](C(=O)NCC2CCN(Cc3ccccc3)CC2)[C@@H](O)[C@H]1O	nt	nt	i	i	nt	nt	nt
O=C(CCO)c1ccc(O)cc1	i	i	44	i	i	i	i
Cc1cc(Cl)c(C)c(S(=O)(=O)N2CCN(CC(=O)N3CCOCC3)CC2)c1Cl	i	nt	i	i	i	i	nt
CN=Cc1sc2ccccc2c1O	i	i	i	i	i	i	nt
O=c1cc(CO)[nH]cc1OCc1ccccc1	i	i	46	i	i	i	i
COc1ccc(C2CC(=O)c3c(O)cc(O)cc3O2)cc1O (stereo not given)	nt	nt	41	i	nt	nt	i
COc1cc(/C=N/N2CCOCC2)ccc1OCc1ccc(Cl)cc1	i	i	42.0	i	i	i	i
COC(=O)CCCC1=CC2=CC(=O)C(C)(OC(=O)c3cccs3)C(=O)C2=CN1C1CCCC1 (stereo not given)	i	i	46	i	i	i	49
COC/C=C/C1=CC2=CC(=O)C(C)(OC(=O)c3cnc4ccccc4n3)C(=O)C2=CN1CCCOC(C)C (stereo not given)	i	i	44	i	i	i	i
CC(C)OC(=O)Nc1ccc(-c2ccc(NC(=O)OC(C)C)cc2Cl)c(Cl)c1	i	i	i	i	i	i	nt
COc1ccc(CNC(=O)Cn2cc([N+](=O)[O-])cn2)cc1	i	i	43.5	i	i	i	i
COc1ccc(/C=N/N=C2/CC(C)(C)Cc3n[nH]c(=O)cc32)cc1	i	i	44	i	i	i	i
O=C(/C=C/Nc1ccccc1Oc1ccccc1)c1ccco1	i	i	i	i	i	i	nt
Cc1nc2cc(NS(=O)(=O)c3ccccc3F)ccc2s1	i	i	i	i	i	i	nt

Bioassay records from PubChem.
